Measured values as given in ChEMBL document CHEMBL3232910, “Synthesis and evaluation of several oleanolic acid glycoconjugates as protein tyrosine phosphatase 1B inhibitors” (Eur J Med Chem, 2014).
pIC50: −log10 of the molar value.

How the values were obtained:
[1] = target: T1, Tyrosine-protein phosphatase non-receptor type 1 (Homo sapiens, UniProt P18031); experiment: Inhibition of recombinant PTP1B (unknown origin) using p-nitrophenyl phosphate as substrate assessed as inhibition of release of p-nitrophenol preincubated for 10 mins measured before substrate addition after 30 mins by spectrophotometry
T1 sequence (P18031 whole entry): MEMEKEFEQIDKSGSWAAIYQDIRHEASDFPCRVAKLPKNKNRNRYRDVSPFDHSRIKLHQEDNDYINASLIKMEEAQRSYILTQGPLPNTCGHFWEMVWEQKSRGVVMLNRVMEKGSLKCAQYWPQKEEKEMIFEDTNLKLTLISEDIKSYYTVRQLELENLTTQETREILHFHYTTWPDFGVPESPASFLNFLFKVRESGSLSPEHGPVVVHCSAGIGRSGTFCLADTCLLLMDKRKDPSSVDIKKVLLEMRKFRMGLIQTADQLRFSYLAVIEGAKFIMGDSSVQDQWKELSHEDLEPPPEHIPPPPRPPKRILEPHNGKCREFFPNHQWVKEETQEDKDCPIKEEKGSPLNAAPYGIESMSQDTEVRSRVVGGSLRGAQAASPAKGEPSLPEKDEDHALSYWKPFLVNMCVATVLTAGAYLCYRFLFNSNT
In short: (§1)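 Enzyme diluted in 25 mM HEPES, 50 mM NaCl, 2.5 mM EDTA, 0.1% BSA, pH 7.2. Inhibitor in DMSO was preincubated with enzyme in 50 mM HEPES, 2.5 mM EDTA, pH 7.0 at 37 C for 10 min. pNPP was then added, 30 min at 37 C, stopped with 2 M Na2CO3, A405 read.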

[2] = target: T2, Tyrosine-protein phosphatase non-receptor type 2 (Homo sapiens, UniProt P17706); experiment: Inhibition of TCPTP (unknown origin) using p-nitrophenyl phosphate as substrate assessed as inhibition of release of p-nitrophenol preincubated for 10 mins measured before substrate addition after 30 mins by spectrophotometry; in short: as §1
T2 sequence (P17706 whole entry): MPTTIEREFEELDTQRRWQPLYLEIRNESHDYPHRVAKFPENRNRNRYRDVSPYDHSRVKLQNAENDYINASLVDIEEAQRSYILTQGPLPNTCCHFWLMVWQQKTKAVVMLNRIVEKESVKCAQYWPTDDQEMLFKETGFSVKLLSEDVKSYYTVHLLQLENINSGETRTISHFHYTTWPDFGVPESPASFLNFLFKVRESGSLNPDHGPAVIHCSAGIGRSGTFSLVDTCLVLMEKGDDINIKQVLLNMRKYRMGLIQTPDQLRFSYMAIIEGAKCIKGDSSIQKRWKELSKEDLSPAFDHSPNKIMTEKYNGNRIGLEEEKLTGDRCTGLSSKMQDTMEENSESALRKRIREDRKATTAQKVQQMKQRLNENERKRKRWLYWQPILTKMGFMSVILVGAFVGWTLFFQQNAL

Homo sapiens = species: Homo sapiens; experiment: Selectivity ratio of IC50 for TCPTP (unknown origin) to IC50 for recombinant PTP1B (unknown origin)
In short: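 Ratio of TCPTP IC50 to PTP1B IC50. Both come from the same pNPP hydrolysis assay: 10 min preincubation at 37 C in 50 mM HEPES, 2.5 mM EDTA, pH 7.0, 30 min reaction, Na2CO3 quench, A405. IC50 from 4-parameter logistic fits.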

[3] = target: T3, Tyrosine-protein phosphatase non-receptor type 1 (Homo sapiens) (UniProt P18031); experiment: Inhibition of recombinant PTP1B (unknown origin) using p-nitrophenyl phosphate as substrate assessed as inhibition of release of p-nitrophenol preincubated for 10 mins measured before substrate addition at 10 ug/ml after 30 mins by spectrophotometry
T3 sequence (whole entry): T1 sequence (P18031 whole entry)

pIC50 [1]	pIC50 [2]	Ratio IC50 (Homo sapiens)	inhibition [3]	Compound
4.76	4.52	1.8	> 54.7%	CC1(C)CC[C@]2(C(=O)O[C@@H]3O[C@H](CNC(=O)c4ccccc4C(=O)O)[C@@H](O)[C@H](O)[C@H]3O)CC[C@]3(C)C(=CC[C@@H]4[C@@]5(C)CC[C@H](O[C@@H]6O[C@H](CO)[C@@H](O)[C@H](O)[C@H]6O)C(C)(C)[C@@H]5CC[C@]43C)[C@@H]2C1
4.98	5.06	0.8	> 54.7%	C[C@@H]1O[C@@H](O[C@H]2CC[C@]3(C)[C@H]4CC=C5[C@@H]6CC(C)(C)CC[C@]6(C(=O)O[C@@H]6O[C@H](CNC(=O)c7ccccc7C(=O)O)[C@@H](O)[C@H](O)[C@H]6O)CC[C@@]5(C)[C@]4(C)CC[C@H]3C2(C)C)[C@@H](O)[C@H](O)[C@@H]1O
4.69	4.61	1.2	54.7%	CC1(C)CC[C@]2(C(=O)O[C@@H]3O[C@H](CNC(=O)c4ccccc4C(=O)O)[C@@H](O)[C@H](O)[C@H]3O)CC[C@]3(C)C(=CC[C@@H]4[C@@]5(C)CC[C@H](O)C(C)(C)[C@@H]5CC[C@]43C)[C@@H]2C1
5.19	4.84	2.2	> 54.7%	CC1(C)CC[C@]2(C(=O)O[C@@H]3O[C@H](CNC(=O)c4ccccc4C(=O)O)[C@@H](O)[C@H](O)[C@H]3O)CC[C@]3(C)C(=CC[C@@H]4[C@@]5(C)CC[C@H](O[C@@H]6O[C@H](CO)[C@H](O)[C@H](O)[C@H]6O)C(C)(C)[C@@H]5CC[C@]43C)[C@@H]2C1
5.25	4.91	2.2	> 54.7%	CC1(C)CC[C@]2(C(=O)O[C@@H]3O[C@H](CNC(=O)c4ccccc4C(=O)O)[C@@H](O)[C@H](O)[C@H]3O)CC[C@]3(C)C(=CC[C@@H]4[C@@]5(C)CC[C@H](O[C@@H]6OC[C@H](O)[C@H](O)[C@H]6O)C(C)(C)[C@@H]5CC[C@]43C)[C@@H]2C1
4.78	4.81	0.9	> 54.7%	CC1(C)CC[C@]2(C(=O)O[C@@H]3O[C@H](CNC(=O)c4ccccc4C(=O)O)[C@@H](O)[C@H](O)[C@H]3O)CC[C@]3(C)C(=CC[C@@H]4[C@@]5(C)CC[C@H](O[C@@H]6OC[C@@H](O)[C@H](O)[C@H]6O)C(C)(C)[C@@H]5CC[C@]43C)[C@@H]2C1
6.11	5.67	2.8	> 54.7%	CC1(C)CC[C@]2(C(=O)O[C@@H]3O[C@H](CNC(=O)c4ccccc4C(=O)O)[C@@H](O)[C@H](O)[C@H]3O)CC[C@]3(C)C(=CC[C@@H]4[C@@]5(C)CC[C@H](O[C@@H]6O[C@H](CO)[C@@H](O[C@@H]7O[C@H](CO)[C@@H](O)[C@H](O)[C@H]7O)[C@H](O)[C@H]6O)C(C)(C)[C@@H]5CC[C@]43C)[C@@H]2C1
4.80			> 54.7%	CC1(C)CC[C@]2(C(=O)O[C@@H]3O[C@H](CNC(=O)c4ccccc4C(=O)O)[C@@H](O)[C@H](O)[C@H]3O)CC[C@]3(C)C(=CC[C@@H]4[C@@]5(C)CC[C@H](O[C@H]6O[C@H](CO)[C@@H](O)[C@H](O)[C@@H]6O)C(C)(C)[C@@H]5CC[C@]43C)[C@@H]2C1
5.99	5.39	4	> 54.7%	CC1(C)CC[C@]2(C(=O)O[C@@H]3O[C@H](CNC(=O)c4ccccc4C(=O)O)[C@@H](O)[C@H](O)[C@H]3O)CC[C@]3(C)C(=CC[C@@H]4[C@@]5(C)CC[C@H](O[C@@H]6O[C@H](CO)[C@@H](O[C@@H]7O[C@H](CO)[C@H](O)[C@H](O)[C@H]7O)[C@H](O)[C@H]6O)C(C)(C)[C@@H]5CC[C@]43C)[C@@H]2C1
5.51	5.53	1	> 54.7%	CC1(C)CC[C@]2(C(=O)O[C@@H]3O[C@H](CNC(=O)c4ccccc4C(=O)O)[C@@H](O)[C@H](O)[C@H]3O)CC[C@]3(C)C(=CC[C@@H]4[C@@]5(C)CC[C@H](O[C@@H]6O[C@H](CO[C@@H]7O[C@H](CO)[C@@H](O)[C@H](O)[C@H]7O)[C@@H](O)[C@H](O)[C@H]6O)C(C)(C)[C@@H]5CC[C@]43C)[C@@H]2C1
4.58			> 54.7%	C[C@@H]1O[C@@H](O[C@H]2CC[C@]3(C)[C@H]4CC=C5[C@@H]6CC(C)(C)CC[C@]6(C(=O)O[C@@H]6O[C@H](CNC(=O)c7ccccc7C(=O)O)[C@@H](O)[C@H](O)[C@H]6O)CC[C@@]5(C)[C@]4(C)CC[C@H]3C2(C)C)[C@H](O)[C@H](O)[C@H]1O
